Consider nine compounds from ChEMBL document CHEMBL1137361, “WB4101-related compounds: new, subtype-selective alpha1-adrenoreceptor antagonists (or inverse agonists?)” (J Med Chem, 2006).

In general, Ki refers to the dissociation constant of the complex between target and ligand, obtained from inhibition or displacement.

The target of experiment [1] is Alpha adrenergic receptor (1a and 1d) (Homo sapiens) (UniProt P35348+P25100). Briefly: Selectivity for human adrenergic alpha 1A receptor over human adrenergic alpha 1D receptor.
Experiment [2] addresses T1, Alpha-1B adrenergic receptor (Homo sapiens, UniProt P35368).
T1 sequence (P35368 whole entry): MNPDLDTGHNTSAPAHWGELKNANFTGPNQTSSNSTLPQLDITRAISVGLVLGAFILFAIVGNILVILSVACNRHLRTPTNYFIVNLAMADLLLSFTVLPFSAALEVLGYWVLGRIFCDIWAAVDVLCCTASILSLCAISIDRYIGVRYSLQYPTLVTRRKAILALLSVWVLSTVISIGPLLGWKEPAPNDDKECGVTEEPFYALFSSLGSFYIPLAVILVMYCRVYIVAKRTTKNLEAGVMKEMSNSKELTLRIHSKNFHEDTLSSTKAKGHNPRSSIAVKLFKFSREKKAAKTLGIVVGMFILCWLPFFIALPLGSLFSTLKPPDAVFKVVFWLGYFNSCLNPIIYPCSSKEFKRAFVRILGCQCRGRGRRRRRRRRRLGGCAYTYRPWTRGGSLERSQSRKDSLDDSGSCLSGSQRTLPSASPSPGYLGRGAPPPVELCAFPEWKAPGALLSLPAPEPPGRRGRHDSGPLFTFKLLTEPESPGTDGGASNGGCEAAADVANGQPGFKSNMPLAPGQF
Description: Displacement of [3H]prazosin from cloned human adrenergic alpha 1B receptor expressed in CHO cells. It is filed as cell-based. The essentials:
(§1)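 Radioligand binding with [3H]prazosin as the label. Membranes came from CHO cells expressing the cloned human receptor. Affinity is expressed as pKi.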
For orientation: Loss of bound radioactivity is the signal in a displacement assay; it reports binding, not function.

Experiment [3] concerns the target T2, Alpha-1B adrenergic receptor (Rattus norvegicus, UniProt P15823).
T2 sequence (P15823 whole entry): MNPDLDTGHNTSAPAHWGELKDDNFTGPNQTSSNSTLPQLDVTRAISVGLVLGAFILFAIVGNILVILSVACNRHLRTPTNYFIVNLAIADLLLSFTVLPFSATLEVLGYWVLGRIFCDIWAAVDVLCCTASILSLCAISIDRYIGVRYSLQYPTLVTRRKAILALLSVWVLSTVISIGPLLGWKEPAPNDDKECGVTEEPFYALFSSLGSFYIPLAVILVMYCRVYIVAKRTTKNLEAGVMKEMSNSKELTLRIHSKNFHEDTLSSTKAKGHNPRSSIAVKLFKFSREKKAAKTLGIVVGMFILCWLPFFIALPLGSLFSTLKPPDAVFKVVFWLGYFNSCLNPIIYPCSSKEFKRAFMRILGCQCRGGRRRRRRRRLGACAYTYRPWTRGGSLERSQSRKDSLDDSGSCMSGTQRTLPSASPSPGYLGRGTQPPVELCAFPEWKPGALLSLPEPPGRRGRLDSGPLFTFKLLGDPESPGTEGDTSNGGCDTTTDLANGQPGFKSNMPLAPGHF
Briefly: Activity at adrenergic alpha 1B receptor assessed as antagonsim of phenylephrine-induced contraction of Sprague-Dawley rat spleen. It is filed as functional, tissue-based. The conditions noted are these: read-out: pA2 (converted). The gist of the method: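 Rat spleen contracted with (-)-phenylephrine. Blocking activity was measured as antagonism of the contraction.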

Experiment [4] has as its target T3, Alpha-1D adrenergic receptor (Homo sapiens, UniProt P25100).
T3 sequence (P25100 whole entry): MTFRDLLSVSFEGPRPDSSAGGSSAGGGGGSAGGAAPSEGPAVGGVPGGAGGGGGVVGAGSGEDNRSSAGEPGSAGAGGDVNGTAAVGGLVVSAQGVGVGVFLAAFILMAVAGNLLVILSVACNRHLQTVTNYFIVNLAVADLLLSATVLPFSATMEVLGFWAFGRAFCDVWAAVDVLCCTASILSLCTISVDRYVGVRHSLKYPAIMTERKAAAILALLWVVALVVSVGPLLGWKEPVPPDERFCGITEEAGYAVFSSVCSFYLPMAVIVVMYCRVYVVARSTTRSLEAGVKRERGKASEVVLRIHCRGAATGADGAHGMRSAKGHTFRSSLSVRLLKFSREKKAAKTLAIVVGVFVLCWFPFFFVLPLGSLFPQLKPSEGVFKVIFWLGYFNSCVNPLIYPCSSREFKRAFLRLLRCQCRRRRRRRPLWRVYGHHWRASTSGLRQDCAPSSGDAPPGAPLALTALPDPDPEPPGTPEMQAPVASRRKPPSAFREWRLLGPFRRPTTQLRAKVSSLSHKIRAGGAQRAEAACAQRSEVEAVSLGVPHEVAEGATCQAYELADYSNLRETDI
Description: Displacement of [3H]prazosin from cloned human adrenergic alpha 1D receptor expressed in CHO cells. It is filed as cell-based. The gist of the method: as §1

The target of experiment [5] is Adrenergic receptors; alpha-1 A & B (Homo sapiens) (UniProt P35348+P35368). Briefly: Selectivity for human adrenergic alpha 1B receptor over human adrenergic alpha 1A receptor. It is filed as protein assay.
For experiment [6], the target named is Alpha adrenergic receptor 1A and 1B (Rattus norvegicus) (UniProt P15823+P43140). Description: Selectivity for Sprague-Dawley rat adrenergic alpha 1B receptor over adrenergic alpha 1A receptor. It is filed as functional.
A short description of experiment [7]: Selectivity for 5HT1A receptor in rat hippocampus over human adrenergic alpha 1A receptor. It is filed as tissue-based.
Experiment [8] deals with Alpha adrenergic receptor 1A and 1D (Rattus norvegicus) (UniProt P23944+P43140). Description: Selectivity for Sprague-Dawley rat adrenergic alpha 1D receptor over adrenergic alpha 1A receptor. It is filed as functional.
Experiment [9] has as its target T4, Alpha-1D adrenergic receptor (Rattus norvegicus, UniProt P23944).
T4 sequence (P23944 whole entry): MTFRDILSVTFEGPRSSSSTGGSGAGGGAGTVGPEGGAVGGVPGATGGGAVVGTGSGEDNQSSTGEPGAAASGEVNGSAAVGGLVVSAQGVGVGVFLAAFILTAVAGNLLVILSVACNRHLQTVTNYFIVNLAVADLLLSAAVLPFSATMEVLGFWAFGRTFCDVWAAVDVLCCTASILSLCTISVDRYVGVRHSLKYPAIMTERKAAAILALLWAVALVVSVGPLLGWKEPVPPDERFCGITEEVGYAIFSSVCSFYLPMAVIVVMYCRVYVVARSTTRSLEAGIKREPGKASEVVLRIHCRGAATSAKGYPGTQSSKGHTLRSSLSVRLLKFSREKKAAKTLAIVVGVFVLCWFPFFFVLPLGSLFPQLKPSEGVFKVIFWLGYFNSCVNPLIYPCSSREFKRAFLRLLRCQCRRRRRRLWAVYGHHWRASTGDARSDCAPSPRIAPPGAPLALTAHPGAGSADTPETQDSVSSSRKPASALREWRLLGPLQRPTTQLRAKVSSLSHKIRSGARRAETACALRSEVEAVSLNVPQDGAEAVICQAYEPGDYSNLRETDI
Briefly: Activity at adrenergic alpha 1D receptor assessed as antagonism on noradrenaline-induced contraction of Sprague-Dawley rat thoracic aorta. The conditions noted are these: read-out: pA2 (converted). It is filed as functional, tissue-based. The essentials: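 Rat thoracic aorta contracted with (-)-noradrenaline. Blocking activity was measured as antagonism of the contraction.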

Alpha adrenergic receptor (1a and 1d) (Homo sapiens), sequence (P35348 whole entry, looked up, one chain of several): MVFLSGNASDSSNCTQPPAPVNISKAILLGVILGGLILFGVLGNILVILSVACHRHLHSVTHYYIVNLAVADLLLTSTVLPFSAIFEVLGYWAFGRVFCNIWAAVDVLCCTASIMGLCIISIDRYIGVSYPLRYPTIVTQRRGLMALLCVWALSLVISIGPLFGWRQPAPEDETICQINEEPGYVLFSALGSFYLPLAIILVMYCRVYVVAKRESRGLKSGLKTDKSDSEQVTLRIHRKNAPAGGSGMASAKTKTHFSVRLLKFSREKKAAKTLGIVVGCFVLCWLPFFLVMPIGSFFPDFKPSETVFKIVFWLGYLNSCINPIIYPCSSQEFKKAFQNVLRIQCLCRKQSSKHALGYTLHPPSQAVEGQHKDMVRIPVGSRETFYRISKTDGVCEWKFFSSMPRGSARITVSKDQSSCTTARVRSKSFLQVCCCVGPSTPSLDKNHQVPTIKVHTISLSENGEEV
Alpha adrenergic receptor 1A and 1B (Rattus norvegicus), sequence (P43140 whole entry, looked up, one chain of several): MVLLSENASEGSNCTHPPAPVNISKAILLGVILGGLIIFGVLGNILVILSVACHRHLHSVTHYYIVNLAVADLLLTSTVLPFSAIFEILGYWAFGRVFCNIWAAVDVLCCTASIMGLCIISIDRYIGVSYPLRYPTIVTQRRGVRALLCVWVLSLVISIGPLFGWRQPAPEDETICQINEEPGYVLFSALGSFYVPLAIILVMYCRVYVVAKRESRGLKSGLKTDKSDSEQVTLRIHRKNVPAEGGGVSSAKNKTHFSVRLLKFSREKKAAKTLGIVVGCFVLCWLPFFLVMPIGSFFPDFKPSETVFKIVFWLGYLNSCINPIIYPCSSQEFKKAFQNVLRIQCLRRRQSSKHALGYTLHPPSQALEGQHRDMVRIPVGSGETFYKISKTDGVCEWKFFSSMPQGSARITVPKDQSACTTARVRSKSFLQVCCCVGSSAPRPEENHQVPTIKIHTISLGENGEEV
Adrenergic receptors; alpha-1 A & B (Homo sapiens), sequence (P35348 whole entry, looked up, one chain of several): as the sequence (P35348 whole entry, looked up, one chain of several) above
Alpha adrenergic receptor 1A and 1D (Rattus norvegicus), sequence (P43140 whole entry, looked up, one chain of several): as the sequence (P43140 whole entry, looked up, one chain of several) above

`COc1cc(-c2ccccc2)ccc1OCCNC[C@H]1COc2ccccc2O1`: the Selectivity ratio in experiment [1] was 2.5; in [5], 2.1; in experiment [6], 0.17; in experiment [7], 0.9; in experiment [8], 0.14. The Ki is 186 nM in [2] and 214 nM in experiment [4]. The values for the Kb in experiment [3] and in experiment [9] were 132 nM and 107 nM, respectively.
In the case of `COc1cccc(OC)c1OCCNC[C@H]1COc2cc3c(cc2O1)CCCC3`, the Selectivity ratio in experiment [1] was 13.5; in experiment [5], 22.9; in [6] it was below 0.3; in experiment [7], 14.5; in [8] it was below 0.4. Further, the results for the Ki in [2] and in experiment [4] were 575 nM and 339 nM, respectively. For the same compound, the Kb in experiment [3] is 2630 nM; in experiment [9], 4370 nM.
As to `COc1cccc(OC)c1OCCNC[C@H]1COc2cc3ccccc3cc2O1`, the Selectivity ratio in experiment [1] was 12.3; in experiment [5], 26.3; in [6], 0.7; in [7] it was 10.2; in [8] it was 0.05. Besides, the Ki is 891 nM in experiment [2] and 417 nM in experiment [4]. Besides, the Kb is 2450 nM in experiment [3] and 182 nM in experiment [9].
As for `COc1ccc2ccccc2c1OCCNC[C@H]1COc2ccccc2O1`, the Selectivity ratio in [1] was 4.2; in [5], 10; in experiment [6] it was 0.2; in [7], 7.1; in experiment [8], 0.02. Moreover, the Ki in [2] was 15.8 nM; in [4], 6.61 nM. For the same compound, the Kb was 0.204 nM in [3] and 0.0209 nM in experiment [9].
Regarding `COc1cccc(-c2ccccc2)c1OCCNC[C@H]1COc2ccccc2O1`, the Selectivity ratio worked out at 2.8 in [1]; 14.8 in [5]; 1.2 in experiment [6]; 5.8 in experiment [7]; 0.2 in [8]. Also, the values for the Ki in experiment [2] and in [4] were 17.8 nM and 3.39 nM, respectively. The values for the Kb in experiment [3] and in experiment [9] were 7.59 nM and 1.02 nM, respectively.
Turning to `COc1ccc2ccccc2c1OCCNC[C@H]1COc2cc3c(cc2O1)CCCC3`, the Selectivity ratio was 2.2 in experiment [1]; 5.6 in experiment [5]; above 955 in experiment [6]; 25.7 in experiment [7]; 245 in experiment [8]. Also, the results for the Ki in [2] and in [4] were 372 nM and 148 nM, respectively. Also, the Kb was above 10000 nM in [3] and 2570 nM in experiment [9].
Consider `COc1ccc2ccccc2c1OCCNC[C@@H]1COc2ccccc2O1`, for which the Selectivity ratio turned out to be 4.9 in [1]; 18.6 in experiment [5]; 0.25 in experiment [6]; 14.8 in experiment [7]; 0.17 in [8]. The figures for the Ki in [2] and in [4] were 85.1 nM and 22.4 nM, respectively. Also, the Kb is 14.8 nM in experiment [3] and 10 nM in experiment [9].
As for `COc1ccc2c(c1OCCNC[C@H]1COc3ccccc3O1)CCCC2`, the Selectivity ratio in experiment [1] is 5.1; in [5], 6.8; in experiment [6], 0.05; in experiment [7] it was 3; in [8] it was 0.04. Further, the Ki was 19.1 nM in [2] and 14.5 nM in experiment [4]. Further, the figures for the Kb in [3] and in [9] were 4.47 nM and 4.07 nM, respectively.
On to `COc1ccc(-c2ccccc2)cc1OCCNC[C@H]1COc2ccccc2O1`, for which the Selectivity ratio in [1] is 2.7; in experiment [5], 1.9; in [6] it was below 0.01; in experiment [7], 9.3; in experiment [8], below 0.006. For the same compound, the Ki in experiment [2] was 11 nM; in experiment [4] it was 15.1 nM. The Kb in experiment [3] was 135 nM; in [9], 61.7 nM.
